Data on 23 compounds can be found in ChEMBL document CHEMBL4000147, “Pyrrolo[2,3-b]pyridine derivatives as potent Bruton's tyrosine kinase inhibitors” (Bioorg Med Chem, 2015).

Data set [1] in a line: Cmax in Sprague-Dawley rat at 4 mg/kg, po by LC/MS/MS analysis. Set-up: dose 4 mg/kg, route oral. Conditions: in vivo. Type of data set: ADME, organism-based. The procedure, abridged:
(§1)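 Three male SD rats (180–240 g) dosed orally, 4 mg/kg, dosing volume 5 mL/kg. Blood sampled at 2, 5, 15, 30 min and 1, 2, 4, 6, 8, 10, 24 h, centrifuged 4000 rpm 5 min at 4 °C. Plasma analysed after protein precipitation by LC/MS/MS in SRM mode with internal standard. Parameters from concentration–time data by noncompartmental analysis.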

A short description of data set [2]: Tmax in Sprague-Dawley rat at 4 mg/kg, po by LC/MS/MS analysis. Type of data set: ADME, organism-based. Conditions: in vivo. The procedure, abridged: as §1
Data set [3] in a line: AUClast in Sprague-Dawley rat at 4 mg/kg, po by LC/MS/MS analysis. Details: dose 4 mg/kg, route oral, time 0 - last. The following applies: in vivo. Type of data set: ADME, organism-based. The procedure, abridged: as §1
A short description of data set [4]: Clearance in Sprague-Dawley rat at 4 mg/kg, po by LC/MS/MS analysis. Format: ADME, organism-based. Conditions: in vivo. The procedure, abridged:
as §1

The nature of data set [5]: Half life in Sprague-Dawley rat at 4 mg/kg, po by LC/MS/MS analysis. Type of data set: ADME, organism-based. The following applies: in vivo. Summed up:
as §1

The target of data set [6] is T1, Tyrosine-protein kinase BTK (Homo sapiens, UniProt Q06187). Kind of data set: Inhibition of recombinant human His-tagged full length BTK expressed in baculovirus using biotin labeled peptide substrate after 1 hr by HRTF kinase/TR-FRET assay. In general terms: In TR-FRET formats the signal depends on donor and acceptor labels being close together.
Data set [7] has as its target T1, Tyrosine-protein kinase BTK. Kind of data set: Inhibition of BTK in human Ramos cells assessed as inhibition of anti human IgM-induced calcium influx preincubated for 20 mins in dark followed by anti human IgM induction for 8 mins by FLIPR assay. Type of data set: cell-based.

T1 sequence (Q06187 whole entry): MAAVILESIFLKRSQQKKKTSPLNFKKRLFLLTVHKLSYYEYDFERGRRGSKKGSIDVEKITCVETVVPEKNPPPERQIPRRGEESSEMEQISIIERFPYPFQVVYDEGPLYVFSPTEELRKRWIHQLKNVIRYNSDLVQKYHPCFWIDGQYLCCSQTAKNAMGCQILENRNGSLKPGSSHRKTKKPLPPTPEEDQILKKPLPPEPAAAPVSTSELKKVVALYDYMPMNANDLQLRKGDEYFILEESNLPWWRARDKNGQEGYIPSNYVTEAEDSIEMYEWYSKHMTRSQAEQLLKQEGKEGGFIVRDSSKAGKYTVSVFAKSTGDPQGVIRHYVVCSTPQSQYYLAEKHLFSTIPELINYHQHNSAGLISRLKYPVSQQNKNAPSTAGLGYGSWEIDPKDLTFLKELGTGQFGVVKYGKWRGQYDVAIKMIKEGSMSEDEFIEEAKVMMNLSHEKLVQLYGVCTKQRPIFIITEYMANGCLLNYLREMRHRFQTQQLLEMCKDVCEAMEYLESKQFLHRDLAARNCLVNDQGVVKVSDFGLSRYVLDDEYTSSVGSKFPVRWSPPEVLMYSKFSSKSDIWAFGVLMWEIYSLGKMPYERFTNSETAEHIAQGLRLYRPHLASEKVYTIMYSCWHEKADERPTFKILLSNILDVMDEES

In general, Cmax refers to the highest concentration seen after dosing. One may read the Tmax as the time at which the peak concentration occurs. As a reminder, the AUC(0-t) is exposure summed from dosing to a finite time, without extrapolation to infinity. Low values mean less exposure, high ones more exposure. One may read the CL/F as clearance divided by bioavailability, as obtained after extravascular dosing. As usually defined, the half-life is the time needed for the level to fall by half in the phase considered. In the case of `CN1CCN(c2ccc(Nc3cc(-c4cccc(-n5ccc6cc(C7CC7)cc(F)c6c5=O)c4CO)cn(C)c3=O)nc2)CC1`, the peak level in data set [1] (Cmax) was 134 ng/mL. In addition, the Tmax in data set [2] was 4 h. For the same compound, the exposure AUC(0-t) in data set [3] worked out at 1050 ng·h/mL. Besides, in data set [4], the apparent clearance (CL/F) is 53.3 mL/min/kg. The half-life in data set [5] was 4.4 h.
In turn, `CN(C)C(=O)N1CC=C(c2cc3c(-c4cccc(-n5ccc6cc(C7CC7)cc(F)c6c5=O)c4CO)ncnc3[nH]2)CC1` yielded a Cmax in data set [1] of 422 ng/mL. Moreover, in data set [2], the time of peak concentration (Tmax) stood at 0.8 h. In addition, the AUC(0-t) in data set [3] is 1790 ng·h/mL. Moreover, the apparent clearance CL/F in data set [4] is 43.3 mL/min/kg. In data set [5], this compound gave a half-life of 5.4 h.
As a reminder, the IC50 is the concentration that gives 50% inhibition. Consider `COc1ccc(-c2cc3c(-c4cccc(-n5ccc6cc(C7CC7)cc(F)c6c5=O)c4CO)ccnc3[nH]2)cn1`, for which the IC50 in data set [6] was 68.3 nM; in data set [7], 196 nM.
For `O=C(c1ccc(-c2cc3c(-c4cccc(-n5ccc6cc(C7CC7)cc(F)c6c5=O)c4CO)ccnc3[nH]2)cc1)N1CCCCC1` the same measures were 38 nM and 52 nM.
For `Nc1cccc(-c2cc3c(-c4cccc(-n5ccc6cc(C7CC7)cc(F)c6c5=O)c4CO)ccnc3[nH]2)c1` the same measures were 110 nM and 2410 nM.
Taken in the same sequence, the figures for `CC(=O)c1ccc(-c2cc3c(-c4cccc(-n5ccc6cc(C7CC7)cc(F)c6c5=O)c4CO)ccnc3[nH]2)cc1` were 21.3 nM and 32 nM.
Regarding `O=C(N1CC=C(c2cc3c(-c4cccc(-n5ccc6cc(C7CC7)cc(F)c6c5=O)c4CO)ccnc3[nH]2)CC1)N1CCOCC1`, the IC50 in data set [6] is 7.3 nM; in data set [7] it was 42 nM.
Taken in the same sequence, the figures for `O=c1c2c(F)cc(C3CC3)cc2ccn1-c1cccc(-c2ccnc3[nH]c(C4=CCN(C5COC5)CC4)cc23)c1CO` were 31.4 nM and 3 nM.
As for `O=c1c2c(F)cc(C3CC3)cc2ccn1-c1cccc(-c2ccnc3[nH]c(-c4ccc(O)cc4)cc23)c1CO`, the IC50 was determined as 39.8 nM in data set [6] and 110 nM in data set [7].
For `Cn1ccc(-c2cc3c(-c4cccc(-n5ccc6cc(C7CC7)cc(F)c6c5=O)c4CO)ccnc3[nH]2)n1` the same measures were 20.6 nM and 9.5 nM.
For `CN(C)S(=O)(=O)N1CC=C(c2cc3c(-c4cccc(-n5ccc6cc(C7CC7)cc(F)c6c5=O)c4CO)ccnc3[nH]2)CC1` the same measures were 9.7 nM and 27 nM.
For `O=c1c2c(F)cc(C3CC3)cc2ccn1-c1cccc(-c2ccnc3[nH]c(-c4ccc(CN5CCOCC5)cc4)cc23)c1CO` the same measures were 18.1 nM and 69 nM.
On to `CC(=O)N1CC=C(c2cc3c(-c4cccc(-n5ccc6cc(C7CC7)cc(F)c6c5=O)c4CO)ccnc3[nH]2)CC1`, for which the IC50 in data set [6] worked out at 6.7 nM; in data set [7], 12 nM.
For the compound `CN(C)C(=O)N1CC=C(c2cc3c(-c4cccc(-n5ccc6cc(C7CC7)cc(F)c6c5=O)c4CO)cccc3[nH]2)CC1`, the IC50 in data set [6] and in data set [7] was greater than 5000 nM each time.
For the compound `CC(=O)c1cc(-c2cc3c(-c4cccc(-n5ccc6cc(C7CC7)cc(F)c6c5=O)c4CO)ccnc3[nH]2)cs1`, the figures for the IC50 in data set [6] and in data set [7] were 78.1 nM and 69 nM, respectively.
Taken in the same sequence, the figures for `COc1ccc(-c2cc3c(-c4cccc(-n5ccc6cc(C7CC7)cc(F)c6c5=O)c4CO)ccnc3[nH]2)cc1` were 27.3 nM and 56.3 nM.
For `CN(C)C(=O)c1ccc(-c2cc3c(-c4cccc(-n5ccc6cc(C7CC7)cc(F)c6c5=O)c4CO)ccnc3[nH]2)cc1`, the IC50 in data set [6] was determined as 12.1 nM; in data set [7] it was 94.2 nM.
For the compound `CN(C)C(=O)N1CC=C(c2cc3c(-c4cccc(-n5ccc6cc(C7CC7)cc(F)c6c5=O)c4CO)ccnc3[nH]2)CC1`, the IC50 was determined as 6 nM in data set [6] and 14 nM in data set [7]. Further, in data set [1], the peak level (Cmax) was 739 ng/mL. The Tmax in data set [2] came out at 1.9 h. The AUC(0-t) in data set [3] was determined as 3420 ng·h/mL. The apparent clearance CL/F in data set [4] was 20 mL/min/kg. In data set [5], the half-life was 8.9 h.
`CN(C)C(=O)c1ccc(-c2nc3c(-c4cccc(-n5ccc6cc(C7CC7)cc(F)c6c5=O)c4CO)ccnc3[nH]2)cc1`: the IC50 in data set [6] is 33.3 nM; in data set [7] it was 92.7 nM.
For `O=c1c2c(F)cc(C3CC3)cc2ccn1-c1cccc(-c2ccnc3[nH]c(C4=CCNCC4)cc23)c1CO` the same measures were 28.3 nM and 3 nM.
Taken in the same sequence, the figures for `CS(=O)(=O)N1CC=C(c2cc3c(-c4cccc(-n5ccc6cc(C7CC7)cc(F)c6c5=O)c4CO)ccnc3[nH]2)CC1` were 7.1 nM and 410 nM.
For `O=C(C1CC1)N1CC=C(c2cc3c(-c4cccc(-n5ccc6cc(C7CC7)cc(F)c6c5=O)c4CO)ccnc3[nH]2)CC1` the same measures were 10.4 nM and 16 nM.
`Cc1cc2c(-c3cccc(-n4ccc5cc(C6CC6)cc(F)c5c4=O)c3CO)ccnc2[nH]1`: the 50% inhibitory concentration (IC50) in data set [6] is 395 nM; in data set [7], 213 nM.
